Measured values of several laboratories.
Each line is one published result; the experiments were not run side by side.
Target: Ephrin type-B receptor 3 (EPHB3, Homo sapiens, UniProt P54753)
Residues used in one study (P54753 34-998): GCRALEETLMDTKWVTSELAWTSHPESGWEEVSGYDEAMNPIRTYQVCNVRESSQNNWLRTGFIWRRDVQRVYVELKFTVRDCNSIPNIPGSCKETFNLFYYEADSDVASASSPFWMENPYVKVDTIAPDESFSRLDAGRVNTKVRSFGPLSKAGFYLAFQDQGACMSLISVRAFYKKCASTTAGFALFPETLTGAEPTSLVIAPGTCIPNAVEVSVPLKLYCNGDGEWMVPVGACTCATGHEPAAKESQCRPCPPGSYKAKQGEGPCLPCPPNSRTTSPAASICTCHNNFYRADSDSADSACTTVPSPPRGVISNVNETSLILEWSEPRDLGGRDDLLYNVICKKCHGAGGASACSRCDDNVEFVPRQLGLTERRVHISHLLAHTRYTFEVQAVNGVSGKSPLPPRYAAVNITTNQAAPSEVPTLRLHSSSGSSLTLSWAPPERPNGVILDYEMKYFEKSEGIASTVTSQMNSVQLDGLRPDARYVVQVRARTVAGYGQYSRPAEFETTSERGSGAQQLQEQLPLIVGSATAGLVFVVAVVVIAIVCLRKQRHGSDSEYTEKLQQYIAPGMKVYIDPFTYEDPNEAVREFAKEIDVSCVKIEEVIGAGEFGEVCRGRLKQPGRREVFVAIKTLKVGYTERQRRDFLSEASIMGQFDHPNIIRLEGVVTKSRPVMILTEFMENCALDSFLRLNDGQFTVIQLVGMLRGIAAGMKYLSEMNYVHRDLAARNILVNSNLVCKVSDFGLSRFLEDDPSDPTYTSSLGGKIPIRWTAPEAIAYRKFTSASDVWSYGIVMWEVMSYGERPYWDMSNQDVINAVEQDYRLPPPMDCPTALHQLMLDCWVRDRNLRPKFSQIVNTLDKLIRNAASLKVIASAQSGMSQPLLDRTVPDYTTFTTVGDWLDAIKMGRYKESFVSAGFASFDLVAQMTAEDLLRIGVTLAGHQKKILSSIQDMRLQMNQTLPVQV

`Oc1cccc(-c2nc(N3CCOCC3)c3oc4ncccc4c3n2)c1` has a remaining activity of 127% (enzyme activity; inhibitor; 10 µM).
For `Cc1ccc(C(=O)NCc2ccsc2)cc1C#Cc1cn(C(C)C)c2ncnc(N)c12`, the activity vs control was 100% (enzyme activity; inhibitor; 1 µM).
The remaining activity of `COc1cc(Cl)c(C(=O)N[C@@H](CN[C@H]2CC[C@@H](N)CC2)Cc2ccc(C#N)cc2)cc1-c1ccc(CN[C@H](C)c2ccc(C)cc2)o1` is reported as 97% (enzyme activity; inhibitor; 1 µM).
The inhibition of `COc1cc2ncnc(Nc3ccc(Oc4ccccc4)cc3C)c2cc1OC` is reported as 1% (enzyme activity; inhibitor; 1 µM).
For `COc1cc(Nc2cnc(C#N)c(O[C@H](C)CN(C)C)n2)ncc1-c1cnn(C)c1`, the remaining activity was 68% (enzyme activity; inhibitor; radiometric; 1 µM).
With `Cc1sc(C(=O)NC2COC2)cc1-n1cc(NC(=O)Nc2c(F)cccc2Cl)cn1` the remaining activity was 97.2% (enzyme activity; inhibitor; 10 µM).
For `Cn1nc(C(=O)NCc2ccc(C(=O)O)cc2)cc1-c1ccc2[nH]ccc2c1`, the remaining binding was 100% (cell-free assay; competition with immobilised ligand; 0.1 µM).
With `CCCS(=O)(=O)Nc1ccc(F)c(C(=O)c2c[nH]c3ncc(-c4ccc(Cl)cc4)cc23)c1F` the inhibition was less than 10% (enzyme activity; inhibitor; 1 µM).
With `FC(F)c1nc2ccccc2n1-c1nc(N2CCOCC2)nc(N2CCOCC2)n1` the remaining activity was 113% (enzyme activity; inhibitor; 10 µM).
With `CC(C)(O)[C@H]1CC[C@H](Nc2ccc3ncc(-c4cccc(C(F)(F)F)c4)n3n2)CC1` the remaining activity was 87.9% (enzyme activity; inhibitor; 1 µM).
The inhibition of `CCN(CC)CCNC(=O)c1c(C)[nH]c(/C=C2\C(=O)Nc3ccc(F)cc32)c1C` is reported as 10% (enzyme activity; inhibitor; 10 µM).
`CCCOc1ccc(OC)c(F)c1C(=O)c1ccc(C(=O)N[C@@H]2CNC[C@H]2NC(=O)c2ccc3[nH]ncc3c2)cc1` has a remaining activity of 102% (enzyme activity; inhibitor; 10 µM).
For `Cc1cc(NC(=O)c2cccc(S(F)(F)(F)(F)F)c2)cc(-n2ccn3nc(-c4cccnc4)cc23)c1`, the remaining binding was 100% (cell-free assay; competition with immobilised ligand; 1 µM).
The remaining activity of `CC(C)(C)c1nc(-c2cccc(NS(=O)(=O)c3c(F)cccc3F)c2F)c(-c2ccnc(N)n2)s1` is reported as 92% (enzyme activity; inhibitor; radiometric; 1 µM).
With `COc1cccc(CNC(=O)c2nc3scc(COCc4ccc(C(=O)O)cc4)c3c(=O)[nH]2)c1` the remaining binding was 85.4% (cell-free assay; competition with immobilised ligand; 1 µM).
With `O=C1Nc2ccc(Cl)cc2C1=Cc1cc(Cl)c(O)c(Cl)c1` the remaining signal was 91% (cell-free assay; 0.5 µM).
The inhibition of `Cn1cncc1C1=CN(c2ncnc3[nH]cnc23)CCS1` is reported as 20.2% (enzyme activity; inhibitor; radiometric; 2 µM).
With `CN([C@@H]1CCc2c(CC(=O)O)c3ccccc3n2C1)S(=O)(=O)c1ccc(F)cc1` the remaining binding was 88% (cell-free assay; competition with immobilised ligand; 1 µM).
`CC/C(=N\NC(=O)NCc1cccc(O)c1)c1ccc(O)c(C)c1O` gave an inhibition of 0.6% (enzyme activity; inhibitor; 0.1 µM).
`CCCOc1ccc([C@@H]2[C@@H](C(=O)O)[C@H](c3ccc4c(c3)OCO4)CN2CC(=O)Nc2c(CC)cccc2CC)cc1` has a remaining binding of 96% (cell-free assay; competition with immobilised ligand; 1 µM).
`C#Cc1cccc(Nc2ncnc3cc(OCCOC)c(OCCOC)cc23)c1` has a remaining signal of 58% (cell-free assay; 0.5 µM).
With `Nc1nc(NC2CCCCC2)sc1C(=O)c1ccccc1` the remaining activity was 88% (enzyme activity; inhibitor; 10 µM).
For `O=C1NC(=O)c2cc(Nc3ccc(F)cc3)c(Nc3ccc(F)cc3)cc21`, the remaining signal was 94.7% (cell-free assay; 0.5 µM).
`O=c1nc(-c2ccccn2)sc2ccccc12` gave a remaining binding of 100% (cell-free assay; competition with immobilised ligand; 1 µM).
The inhibition of `CNC(=O)c1cc(Oc2ccc(NC(=O)Nc3ccc(Cl)c(C(F)(F)F)c3)cc2)ccn1` is reported as 3% (enzyme activity; inhibitor; 0.3 µM).
`CN(C)C(=O)Cn1cc(-c2nc(C3(c4ccc(-c5cnc(N)nc5)cc4)CC3)no2)cn1` has a remaining binding of 95% (cell-free assay; competition with immobilised ligand; 1 µM).
For `COc1ccnn2ncc(-c3ccnc(N(C)C)n3)c12`, the remaining binding was 100% (binding; 1 µM).
The remaining binding of `Cn1cc(Cl)c2c(Oc3c(F)cc(Nc4cc(Cl)nc(N)n4)cc3F)ccnc21` is reported as 100% (cell-free assay; competition with immobilised ligand; 0.1 µM).
For `N#CCCc1ccc2c(c1)-c1[nH]c3ccc([N+](=O)[O-])cc3c1CC(=O)N2`, the remaining signal was 102% (cell-free assay; 0.5 µM).
